Data from ChEMBL document CHEMBL2417372, “Design, synthesis, and mechanism of action of 2-(3-hydroxy-5-methoxyphenyl)-6-pyrrolidinylquinolin-4-one as a potent anticancer lead” (Bioorg Med Chem Lett, 2013).

Legend:
Tubulin (Homo sapiens) [1] = target: T1, Tubulin (Homo sapiens) (UniProt P68371+Q9H4B7+P0DPH7+P68366+Q13509+Q71U36+P04350+Q3ZCM7+P07437+P68363+Q9BQE3+Q6PEY2+Q13885+Q9BVA1+Q9BUF5); assay: Inhibition of tubulin polymerization in human NCI-H522 cells assessed as alpha-tubulin accumulation in cytoskeletal fraction after 24 hrs by Western blot analysis; assay type: cell-based
Outline: (§1)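 NCI-H522 cells were exposed for 24 h to compound (10, 30 or 100 nM) or DMSO vehicle. They were then lysed 5 min at 37 °C in hypotonic buffer (1 mM MgCl2, 2 mM EGTA, 0.5% NP-40, protease inhibitors, 20 mM Tris-HCl pH 6.8) and centrifuged at 15,000 × g for 10 min at 25 °C. α- and β-tubulin were assessed in the cytoskeletal fraction.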

Tubulin (Homo sapiens) [2] = target: T1, Tubulin (Homo sapiens); assay: Inhibition of tubulin polymerization in human NCI-H522 cells assessed as beta-tubulin accumulation in cytoskeletal fraction after 24 hrs by Western blot analysis; assay type: cell-based; outline: as §1
Tubulin (Sus scrofa) = Tubulin (Sus scrofa) (UniProt P02554+P02550); assay: Inhibition of porcine brain tubulin polymerization measured every 30 seconds for 30 mins
HL-60 = assay: Cytotoxicity against human HL60 cells after 48 hrs; assay type: functional, cell-based; conditions: HL-60, 48 h
Outline: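 MTT viability assay on log-phase cells at 37 °C, exposed to compound or DMSO vehicle for 48 h. MTT (1 mg/mL in PBS) was then added for 2 h, and absorbance was read at 570 nm with 630 nm correction. IC50 is the concentration giving 50% proliferation inhibition. Cells were cultured in 5% CO2: HL-60 in RPMI-1640 with 10% FBS; Hep3B in DMEM/F12 with 10% FBS; Detroit 551 in DMEM with 10% FBS.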

T47D = assay: Cytotoxicity against human T47D cells after 48 hrs; assay type: functional
MDA-MB-468 = assay: Cytotoxicity against human MDA-MB-468 cells after 48 hrs; assay type: functional; conditions: MDA-MB-468, 48 h
MDA-MB-231 = assay: Cytotoxicity against human MDA-MB-231 cells after 48 hrs; assay type: functional; conditions: MDA-MB-231, 48 h
MCF7 = assay: Cytotoxicity against human MCF7 cells after 48 hrs; assay type: functional; conditions: MCF7, 48 h
A498 = assay: Cytotoxicity against human A498 cells after 48 hrs; assay type: functional; conditions: A498, 48 h
SK-OV-3 = assay: Cytotoxicity against human SKOV3 cells after 48 hrs; assay type: functional; conditions: SK-OV-3, 48 h
786-0 = assay: Cytotoxicity against human 786-0 cells after 48 hrs; assay type: functional; conditions: 786-0, 48 h
[3] = Cytotoxicity against human NCI-ADR-RES cells after 48 hrs; assay type: functional
OVCAR-5 = assay: Cytotoxicity against human OVCAR5 cells after 48 hrs; assay type: functional; conditions: OVCAR-5, 48 h
OVCAR-4 = assay: Cytotoxicity against human OVCAR4 cells after 48 hrs; assay type: functional; conditions: OVCAR-4, 48 h
UACC-62 = assay: Cytotoxicity against human UACC62 cells after 48 hrs; assay type: functional; conditions: UACC-62, 48 h
IGROV-1 = assay: Cytotoxicity against human IGROV1 cells after 48 hrs; assay type: functional; conditions: IGROV-1, 48 h
SK-MEL-5 = assay: Cytotoxicity against human SK-MEL-5 cells after 48 hrs; assay type: functional; conditions: SK-MEL-5, 48 h
UACC-257 = assay: Cytotoxicity against human UACC257 cells after 48 hrs; assay type: functional; conditions: UACC-257, 48 h
SK-MEL-2 = assay: Cytotoxicity against human SK-MEL-2 cells after 48 hrs; assay type: functional; conditions: SK-MEL-2, 48 h
Outline: (§2)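 Tested in the NCI-60 human cancer cell line panel. Results are given as log concentrations: GI50 reduced cell growth to 50% […], TGI caused total growth inhibition, and LC50 killed 50% of the test population.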

MDA-MB-435 = assay: Cytotoxicity against human MDA-MB-435 cells after 48 hrs; assay type: functional; conditions: MDA-MB-435, 48 h
Malme-3M = assay: Cytotoxicity against human MALME-3M cells after 48 hrs; assay type: functional
SF-539 = assay: Cytotoxicity against human SF539 cells after 48 hrs; assay type: functional; conditions: SF-539, 48 h
SF-268 = assay: Cytotoxicity against human SF268 cells after 48 hrs; assay type: functional; conditions: SF-268, 48 h
KM12 = assay: Cytotoxicity against human KM12 cells after 48 hrs; assay type: functional; conditions: KM12, 48 h
NCI-H23 = assay: Cytotoxicity against human NCI-H23 cells after 48 hrs; assay type: functional; conditions: NCI-H23, 48 h
NCI-H226 = assay: Cytotoxicity against human NCI-H226 cells after 48 hrs; assay type: functional; conditions: NCI-H226, 48 h
HOP-62 = assay: Cytotoxicity against human HOP62 cells after 48 hrs; assay type: functional; conditions: HOP-62, 48 h
SR = assay: Cytotoxicity against human SR cells after 48 hrs; assay type: functional
[4] = Cytotoxicity against human EKVX cells after 48 hrs; assay type: functional; outline: as §2
RPMI-8226 = assay: Cytotoxicity against human RPMI8226 cells after 48 hrs; assay type: functional; conditions: RPMI-8226, 48 h
CCRF-CEM = assay: Cytotoxicity against human CCRF-CEM cells after 48 hrs; assay type: functional
[5] = read-out: pLC50 (the source's name) (converted)

Tubulin (Sus scrofa), sequence (P02550 whole entry, looked up): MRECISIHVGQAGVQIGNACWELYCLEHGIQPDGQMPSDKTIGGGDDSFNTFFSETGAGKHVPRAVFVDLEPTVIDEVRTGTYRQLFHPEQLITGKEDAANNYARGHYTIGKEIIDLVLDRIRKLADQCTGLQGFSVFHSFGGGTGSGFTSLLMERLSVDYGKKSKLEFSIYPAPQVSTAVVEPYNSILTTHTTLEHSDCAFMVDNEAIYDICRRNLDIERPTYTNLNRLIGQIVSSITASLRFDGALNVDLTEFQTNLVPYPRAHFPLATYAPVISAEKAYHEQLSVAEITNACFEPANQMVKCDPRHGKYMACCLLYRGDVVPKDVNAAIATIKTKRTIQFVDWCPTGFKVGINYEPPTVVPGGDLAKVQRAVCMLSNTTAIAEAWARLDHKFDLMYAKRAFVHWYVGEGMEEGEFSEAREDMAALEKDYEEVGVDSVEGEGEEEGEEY
Tubulin (Sus scrofa), sequence (P02554 whole entry, looked up): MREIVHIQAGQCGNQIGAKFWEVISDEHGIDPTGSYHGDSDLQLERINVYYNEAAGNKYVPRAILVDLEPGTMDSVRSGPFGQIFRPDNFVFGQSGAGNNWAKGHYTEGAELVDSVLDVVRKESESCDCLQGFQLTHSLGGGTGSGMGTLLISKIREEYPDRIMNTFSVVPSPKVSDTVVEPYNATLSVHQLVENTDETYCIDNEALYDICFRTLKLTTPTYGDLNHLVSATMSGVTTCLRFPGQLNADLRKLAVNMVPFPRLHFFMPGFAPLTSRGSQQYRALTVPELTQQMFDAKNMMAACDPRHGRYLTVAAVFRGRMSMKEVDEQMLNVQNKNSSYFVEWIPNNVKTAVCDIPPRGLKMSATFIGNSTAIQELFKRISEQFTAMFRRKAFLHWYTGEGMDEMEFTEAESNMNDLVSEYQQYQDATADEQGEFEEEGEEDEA

COc1cc(O)cc(-c2cc(=O)c3cc(N4CCCC4)ccc3[nH]2)c1
inhibition (Tubulin (Homo sapiens) [1]): Dose-dependent effect | inhibition (Tubulin (Homo sapiens) [2]): Dose-dependent effect | inhibition (Tubulin (Sus scrofa)): Dose-dependent effect | IC50 (HL-60): 0.1 µM | GI50 (T47D): > 100 µM | CC50 (T47D; [5]): > 100 µM | TGI (T47D; read-out: pTGI): > 100 µM | GI50 (MDA-MB-468): 0.263 µM | CC50 (MDA-MB-468; [5]): > 100 µM | TGI (MDA-MB-468; read-out: pTGI (converted)): 2 µM | GI50 (MDA-MB-231): 0.0501 µM | CC50 (MDA-MB-231; [5]): > 100 µM | TGI (MDA-MB-231; read-out: pTGI): > 100 µM | GI50 (MCF7): 0.0479 µM | CC50 (MCF7; [5]): > 100 µM | TGI (MCF7; read-out: pTGI): > 100 µM | GI50 (A498): 4.07 µM | CC50 (A498; [5]): > 100 µM | TGI (A498; read-out: pTGI): > 100 µM | GI50 (SK-OV-3): 0.0234 µM | CC50 (SK-OV-3; [5]): > 100 µM | TGI (SK-OV-3; read-out: pTGI (converted)): 25.1 µM | GI50 (786-0): 0.178 µM | CC50 (786-0; [5]): > 100 µM | TGI (786-0; read-out: pTGI): > 100 µM | GI50 [3]: 0.0617 µM | CC50 [3, 5]: > 100 µM | TGI ([3]; read-out: pTGI (converted)): 0.513 µM | GI50 (OVCAR-5): > 100 µM | CC50 (OVCAR-5; [5]): > 100 µM | TGI (OVCAR-5; read-out: pTGI): > 100 µM | GI50 (OVCAR-4): 0.0977 µM | CC50 (OVCAR-4; [5]): > 100 µM | TGI (OVCAR-4; read-out: pTGI): > 100 µM | GI50 (UACC-62): 0.646 µM | CC50 (UACC-62; [5]): > 100 µM | TGI (UACC-62; read-out: pTGI): > 100 µM | GI50 (IGROV-1): 0.363 µM | CC50 (IGROV-1; [5]): > 100 µM | TGI (IGROV-1; read-out: pTGI): > 100 µM | GI50 (SK-MEL-5): 0.0246 µM | CC50 (SK-MEL-5; [5]): 0.49 µM | TGI (SK-MEL-5; read-out: pTGI (converted)): 0.0661 µM | GI50 (UACC-257): 0.708 µM | CC50 (UACC-257; [5]): > 100 µM | TGI (UACC-257; read-out: pTGI): > 100 µM | GI50 (SK-MEL-2): 0.0282 µM | CC50 (SK-MEL-2; [5]): 87.1 µM | GI50 (MDA-MB-435): 0.01 µM | TGI (MDA-MB-435; read-out: pTGI (converted)): 0.0295 µM | GI50 (Malme-3M): 0.0257 µM | CC50 (Malme-3M; [5]): > 100 µM | TGI (Malme-3M; read-out: pTGI): > 100 µM | GI50 (SF-539): 0.0288 µM | CC50 (SF-539; [5]): > 100 µM | TGI (SF-539; read-out: pTGI): > 100 µM | GI50 (SF-268): 0.0257 µM | CC50 (SF-268; [5]): > 100 µM | TGI (SF-268; read-out: pTGI): > 100 µM | GI50 (KM12): 0.0347 µM | CC50 (KM12; [5]): > 100 µM | TGI (KM12; read-out: pTGI): > 100 µM | GI50 (NCI-H23): 0.126 µM | CC50 (NCI-H23; [5]): > 100 µM | TGI (NCI-H23; read-out: pTGI (converted)): 81.3 µM | GI50 (NCI-H226): > 100 µM | CC50 (NCI-H226; [5]): > 100 µM | TGI (NCI-H226; read-out: pTGI): > 100 µM | GI50 (HOP-62): 0.0513 µM | CC50 (HOP-62; [5]): > 100 µM | TGI (HOP-62; read-out: pTGI (converted)): 20.9 µM | GI50 (SR): < 0.01 µM | CC50 (SR; [5]): > 100 µM | TGI (SR; read-out: pTGI): > 100 µM | CC50 [4, 5]: > 100 µM | TGI ([4]; read-out: pTGI): > 100 µM | GI50 (RPMI-8226): 0.468 µM | CC50 (RPMI-8226; [5]): > 100 µM | TGI (RPMI-8226; read-out: pTGI): > 100 µM | GI50 (CCRF-CEM): 0.0324 µM | CC50 (CCRF-CEM; [5]): > 100 µM | TGI (CCRF-CEM; read-out: pTGI): > 100 µM
